These results are taken from ChEMBL document CHEMBL4130370, “Discovery of 5,6-diaryl-1,2,4-triazines hybrids as potential apoptosis inducers” (Eur J Med Chem, 2017).

A value given as a limit tells only on which side of the number the result lay.

Holding throughout (format): functional, cell-based
Assay [1] concerns ECa-109 cell line. Nature of the assay: Antiproliferative activity against human EC109 cells after 48 hrs by MTT assay. The following applies: ECa-109, 48 h. In short, it runs like this:
(§1)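 Cells exposed to compounds for 48 h, then read by MTT. IC50 is the concentration giving 50% inhibition of tumour cell proliferation, taken from dose-response curves. Values are means±SD of three independent experiments. 5-FU was the reference drug.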
In general terms: Tetrazolium dyes change colour on reduction, which living cells bring about.

Assay [2] has as its system MGC-803. Nature of the assay: Antiproliferative activity against human MGC803 cells after 48 hrs by MTT assay. As to conditions: MGC-803, 48 h. In short, it runs like this:
as §1

Assay [3] concerns PC-3. Description: Antiproliferative activity against human PC3 cells after 48 hrs by MTT assay. As to conditions: PC-3, 48 h. In short, it runs like this:
as §1

The subject of assay [4] is SK-N-SH. Description: Antiproliferative activity against human SK-N-SH cells after 48 hrs by MTT assay.

A word on the IC50: it is the midpoint of a concentration-inhibition curve. With `C#CCSc1nnc(-c2ccccc2)c(-c2ccccc2)n1`, the IC50 in assay [1], in assay [2] and in assay [3] was > 100 µM in each case.
In the case of `CC(=O)CSc1nnc(-c2ccccc2)c(-c2ccccc2)n1`, the IC50 in assay [1], in assay [2] and in assay [3] was > 100 µM in each case.
Take `O=C(O)CCSc1nnc(-c2ccccc2)c(-c2ccccc2)n1`: the half-maximal inhibitory concentration (IC50) in assay [1], in assay [2] and in assay [3] was > 100 µM in each case.
In the case of `NS(=O)(=O)c1ccc(-n2cc(CSc3nnc(-c4ccccc4)c(-c4ccccc4)n3)nn2)cc1`, the IC50 in assay [1], in assay [2] and in assay [3] was > 100 µM throughout.
With `c1ccc(-c2nnc(SCc3cn(Cc4ccc5ccccc5c4)nn3)nc2-c2ccccc2)cc1`, the IC50 in assay [1], in assay [2] and in assay [3] was > 100 µM in each case.
Consider `O=C(/C=C/c1ccc(OCCCn2cc(CSC3=NCCS3)nn2)cc1)c1ccc(Br)cc1`, for which the midpoint of inhibition in assay [4], the IC50, lay at 8.16 µM.
For `Brc1ccc(Cn2cc(CSc3nnc(-c4ccccc4)c(-c4ccccc4)n3)nn2)cc1`, the concentration for half-maximal inhibition (IC50) was > 100 µM in assay [1], > 100 µM in assay [2] and 22 µM in assay [3].
On to `O=c1ccc2ccc(OCCCn3cc(CSc4nnc(-c5ccccc5)c(-c5ccccc5)n4)nn3)cc2o1`, for which the values for the IC50 in assay [1], in assay [2] and in assay [3] were > 100 µM, > 100 µM and 92.3 µM, respectively.
